# Legend:
# [1] = tested on: Human immunodeficiency virus 1; test: Antiviral activity against HIV1 3B infected in human H9 cells; assay type: functional, organism-based; details: Human immunodeficiency virus 1, 3B
# [2] = Therapeutic index, ratio of CC50 for human H9 cells to EC50 for HIV1 3B; assay type: cell-based; details: read-out: TI
# [3] = Therapeutic index, ratio of IC50 for human TZM-b1 cells to EC50 for HIV1 NL4-3; assay type: cell-based; details: read-out: TI
# Procedure, shortened: (§1)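 Cytotoxicity was measured with the CytoTox-Glo kit following the manufacturer's instructions. Antiviral EC50 came from the single-round TZM-bl luciferase assay: 200 TCID50 virus, eight 4-fold sample dilutions, 48 h, and 50% RLU reduction versus virus control after background subtraction.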
# [4] = Cytotoxicity against human TZM-b1 cells; assay type: cell-based
# Procedure, shortened: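 Cytotoxicity in TZM-bl cells read with the CytoTox-Glo luminescent assay, run according to the kit instructions.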
# [5] = tested on: Human immunodeficiency virus 1; test: Antiviral activity against wild type HIV1 NL4-3 in human TZM-b1 cells after 48 hrs by luciferase reporter gene assay; assay type: functional, organism-based; details: Human immunodeficiency virus 1, NL4-3, TZM-b1, 48 h
# Procedure, shortened: (§2)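 Single-round infection of TZM-bl cells with 200 TCID50 virus mixed with test sample at eight 4-fold serial dilutions. Incubated 48 h, then luciferase reagent was added and luminescence read. IC50 is the concentration giving 50% reduction in RLU versus virus-control wells, after subtracting background RLU.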
# [6] = tested on: Human immunodeficiency virus 1; test: Antiviral activity against HIV1 RTMDR1 in human TZM-b1 cells after 48 hrs by luciferase reporter gene assay; assay type: functional, organism-based; details: Human immunodeficiency virus 1, RTMDR1, TZM-b1, 48 h; procedure, shortened: as §2
# [7] = Therapeutic index, ratio of IC50 for human TZM-b1 cells to EC50 for HIV1 RTMDR1; assay type: cell-based; details: read-out: TI; procedure, shortened: as §1
# [8] = tested on: Human immunodeficiency virus 1; test: Antiviral activity against HIV1 infected in human H9 cells; assay type: functional, organism-based; details: Human immunodeficiency virus 1, H9
# [9] = Therapeutic index, ratio of CC50 for human H9 cells to EC50 for HIV1; assay type: cell-based; details: read-out: TI
# [10] = tested on: Human immunodeficiency virus 1; test: Antiviral activity against HIV1 RTMDR1 in human MT4 cells; assay type: functional, organism-based; details: Human immunodeficiency virus 1, RTMDR1, MT4
# [11] = Therapeutic index, ratio of CC50 for human H9 cells to EC50 for HIV1 RTMDR1; assay type: cell-based; details: read-out: TI
# [12] = Solubility of the compound in water after 1 hr; assay type: physicochemical; details: for solubility: HPLC grade water, 1 h
# Procedure, shortened: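 Excess solid compound was added to HPLC-grade water and sonicated in an ultrasonic bath at room temperature for 1 h. Undissolved solid was removed with a PTFE syringe filter. Dissolved concentration was quantified by HPLC on a C18 column (2.1 mm × 100 mm) at a flow rate of 200 μL/min.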
SMILES,EC50 [1],selectivity ratio [2],selectivity ratio [3],IC50 [4],EC50 [5],EC50 [6],selectivity ratio [7],EC50 [8],selectivity ratio [9],EC50 [10],selectivity ratio [11],solubility [12],solubility at 1 h ([12]; water)
Cc1cc(=O)oc2c3c(ccc12)OC(C)(C)[C@H](OC(=O)[C@@]12CC[C@@](C)(C(=O)O1)C2(C)C)[C@@H]3OC(=O)[C@@]12CC[C@@](C)(C(=O)O1)C2(C)C,5.9 nM,6660,–,–,–,–,–,–,–,–,–,–,–
CCc1cc(=O)c2ccc3c(c2o1)[C@@H](OC(=O)[C@@]12CC[C@@](C)(C(=O)O1)C2(C)C)[C@@H](OC(=O)[C@@]12CC[C@@](C)(C(=O)O1)C2(C)C)C(C)(C)O3,–,–,94,6600 nM,70 nM,110 nM,60,70 nM,94,110 nM,60,< 0.9 µg/mL,–
CNc1c(C)oc2c3c(ccc2c1=O)OC(C)(C)[C@H](OC(=O)[C@@]12CC[C@@](C)(C(=O)O1)C2(C)C)[C@@H]3OC(=O)[C@@]12CC[C@@](C)(C(=O)O1)C2(C)C,–,–,> 200,> 60000 nM,300 nM,450 nM,> 130,–,–,–,–,–,–
Cc1oc2c3c(ccc2c(=O)c1Br)OC(C)(C)[C@H](OC(=O)[C@@]12CC[C@@](C)(C(=O)O1)C2(C)C)[C@@H]3OC(=O)[C@@]12CC[C@@](C)(C(=O)O1)C2(C)C,–,–,14,7700 nM,550 nM,570 nM,14,–,–,–,–,–,–
Cc1cc(=O)c2c(C)cc3c(c2o1)[C@@H](OC(=O)[C@@]12CC[C@@](C)(C(=O)O1)C2(C)C)[C@@H](OC(=O)[C@@]12CC[C@@](C)(C(=O)O1)C2(C)C)C(C)(C)O3,–,–,420,15000 nM,36 nM,49 nM,310,–,–,–,–,–,5.2 µg/mL
Cc1oc2c3c(cc(C)c2c(=O)c1Br)OC(C)(C)[C@H](OC(=O)[C@@]12CC[C@@](C)(C(=O)O1)C2(C)C)[C@@H]3OC(=O)[C@@]12CC[C@@](C)(C(=O)O1)C2(C)C,–,–,> 24,> 14000 nM,590 nM,910 nM,> 15,–,–,–,–,–,–
Cc1oc2c3c(c(Br)c(C)c2c(=O)c1Br)OC(C)(C)[C@H](OC(=O)[C@@]12CC[C@@](C)(C(=O)O1)C2(C)C)[C@@H]3OC(=O)[C@@]12CC[C@@](C)(C(=O)O1)C2(C)C,–,–,> 1.2,> 12000 nM,10000 nM,> 12000 nM,–,–,–,–,–,–,–
Cc1cc(=O)c2c(CBr)cc3c(c2o1)[C@@H](OC(=O)[C@@]12CC[C@@](C)(C(=O)O1)C2(C)C)[C@@H](OC(=O)[C@@]12CC[C@@](C)(C(=O)O1)C2(C)C)C(C)(C)O3,–,–,11,8900 nM,810 nM,1200 nM,7.4,–,–,–,–,–,–
CCc1cc(=O)c2c(C)cc3c(c2o1)[C@@H](OC(=O)[C@@]12CC[C@@](C)(C(=O)O1)C2(C)C)[C@@H](OC(=O)[C@@]12CC[C@@](C)(C(=O)O1)C2(C)C)C(C)(C)O3,–,–,110,11000 nM,100 nM,54 nM,200,–,–,–,–,–,–
CCc1cc(=O)c2c(CC)cc3c(c2o1)[C@@H](OC(=O)[C@@]12CC[C@@](C)(C(=O)O1)C2(C)C)[C@@H](OC(=O)[C@@]12CC[C@@](C)(C(=O)O1)C2(C)C)C(C)(C)O3,–,–,> 120,> 30000 nM,250 nM,340 nM,–,–,–,–,–,–,–
CC1(C)Oc2ccc3c(=O)cc(CBr)oc3c2[C@@H](OC(=O)[C@@]23CC[C@@](C)(C(=O)O2)C3(C)C)[C@H]1OC(=O)[C@@]12CC[C@@](C)(C(=O)O1)C2(C)C,–,–,3,1700 nM,550 nM,560 nM,3,–,–,–,–,–,–
CC(Br)c1cc(=O)c2ccc3c(c2o1)[C@@H](OC(=O)[C@@]12CC[C@@](C)(C(=O)O1)C2(C)C)[C@@H](OC(=O)[C@@]12CC[C@@](C)(C(=O)O1)C2(C)C)C(C)(C)O3 (stereo partly drawn),–,–,–,3500 nM,–,–,–,–,–,–,–,–,–
CC(Br)(Br)c1cc(=O)c2ccc3c(c2o1)[C@@H](OC(=O)[C@@]12CC[C@@](C)(C(=O)O1)C2(C)C)[C@@H](OC(=O)[C@@]12CC[C@@](C)(C(=O)O1)C2(C)C)C(C)(C)O3,–,–,1.8,1800 nM,1000 nM,450 nM,4,–,–,–,–,–,–
CC1(C)Oc2ccc3c(=O)cc(CC#N)oc3c2[C@@H](OC(=O)[C@@]23CC[C@@](C)(C(=O)O2)C3(C)C)[C@H]1OC(=O)[C@@]12CC[C@@](C)(C(=O)O1)C2(C)C,–,–,9.4,17000 nM,1800 nM,1400 nM,12,–,–,–,–,–,–
Cc1c(C#N)oc2c3c(ccc2c1=O)OC(C)(C)[C@H](OC(=O)[C@@]12CC[C@@](C)(C(=O)O1)C2(C)C)[C@@H]3OC(=O)[C@@]12CC[C@@](C)(C(=O)O1)C2(C)C,–,–,290,40000 nM,140 nM,1900 nM,21,–,–,–,–,–,–
CNCc1cc(=O)c2ccc3c(c2o1)[C@@H](OC(=O)[C@@]12CC[C@@](C)(C(=O)O1)C2(C)C)[C@@H](OC(=O)[C@@]12CC[C@@](C)(C(=O)O1)C2(C)C)C(C)(C)O3,–,–,> 100,> 30000 nM,290 nM,690 nM,> 43,–,–,–,–,–,–
CCc1oc2c3c(ccc2c(=O)c1Br)OC(C)(C)[C@H](OC(=O)[C@@]12CC[C@@](C)(C(=O)O1)C2(C)C)[C@@H]3OC(=O)[C@@]12CC[C@@](C)(C(=O)O1)C2(C)C,–,–,> 24,> 27000 nM,1100 nM,990 nM,> 28,–,–,–,–,–,–
Cc1oc2c3c(ccc2c(=O)c1I)OC(C)(C)[C@H](OC(=O)[C@@]12CC[C@@](C)(C(=O)O1)C2(C)C)[C@@H]3OC(=O)[C@@]12CC[C@@](C)(C(=O)O1)C2(C)C,–,–,18,13000 nM,730 nM,1600 nM,8,–,–,–,–,–,–
CCc1oc2c3c(ccc2c(=O)c1C#N)OC(C)(C)[C@H](OC(=O)[C@@]12CC[C@@](C)(C(=O)O1)C2(C)C)[C@@H]3OC(=O)[C@@]12CC[C@@](C)(C(=O)O1)C2(C)C,–,–,> 54,> 30000 nM,550 nM,790 nM,> 37,–,–,–,–,–,–
Cc1oc2c3c(ccc2c(=O)c1N)OC(C)(C)[C@H](OC(=O)[C@@]12CC[C@@](C)(C(=O)O1)C2(C)C)[C@@H]3OC(=O)[C@@]12CC[C@@](C)(C(=O)O1)C2(C)C,–,–,130,32000 nM,250 nM,470 nM,68,–,–,–,–,–,–
CCc1oc2c3c(ccc2c(=O)c1N)OC(C)(C)[C@H](OC(=O)[C@@]12CC[C@@](C)(C(=O)O1)C2(C)C)[C@@H]3OC(=O)[C@@]12CC[C@@](C)(C(=O)O1)C2(C)C,–,–,190,23000 nM,120 nM,310 nM,74,–,–,–,–,10.3 µg/mL,–
CCc1oc2c3c(ccc2c(=O)c1NC)OC(C)(C)[C@H](OC(=O)[C@@]12CC[C@@](C)(C(=O)O1)C2(C)C)[C@@H]3OC(=O)[C@@]12CC[C@@](C)(C(=O)O1)C2(C)C,–,–,73,32000 nM,440 nM,1100 nM,29,–,–,–,–,–,–
CC1(C)Oc2ccc3c(=O)cc(CN4CCOCC4)oc3c2[C@@H](OC(=O)[C@@]23CC[C@@](C)(C(=O)O2)C3(C)C)[C@H]1OC(=O)[C@@]12CC[C@@](C)(C(=O)O1)C2(C)C,–,–,> 14,> 28000 nM,–,–,> 6.3,–,–,–,–,–,–
CN(C)CCCN1CCN(Cc2cc(=O)c3ccc4c(c3o2)[C@@H](OC(=O)[C@@]23CC[C@@](C)(C(=O)O2)C3(C)C)[C@@H](OC(=O)[C@@]23CC[C@@](C)(C(=O)O2)C3(C)C)C(C)(C)O4)CC1,–,–,–,17000 nM,–,–,–,–,–,–,–,–,–
CC1(C)Oc2ccc3c(=O)cc(CNCc4ccncc4)oc3c2[C@@H](OC(=O)[C@@]23CC[C@@](C)(C(=O)O2)C3(C)C)[C@H]1OC(=O)[C@@]12CC[C@@](C)(C(=O)O1)C2(C)C,–,–,> 1.3,> 27000 nM,21000 nM,–,> 1.3,–,–,–,–,–,–
Cc1cc(=O)c2ccc3c(c2o1)[C@@H](OC(=O)[C@@]12CC[C@@](C)(C(=O)O1)C2(C)C)[C@@H](OC(=O)[C@@]12CC[C@@](C)(C(=O)O1)C2(C)C)C(C)(C)O3,–,–,110,11000 nM,100 nM,190 nM,58,–,–,–,–,–,–
CC1(C)Oc2ccc3ccc(=O)oc3c2[C@@H](OC(=O)C23CCC(C)(C(=O)O2)C3(C)C)[C@H]1OC(=O)C12CCC(C)(C(=O)O1)C2(C)C (stereo partly drawn),49 nM,328,–,–,–,–,–,–,–,–,–,–,–
